95 compounds from ChEMBL document CHEMBL4513216, “Probing the Open Global Health Chemical Diversity Library for Multistage-Active Starting Points for Next-Generation Antimalarials” (ACS Infect Dis, 2020) can be followed below.

The nature of the data set: Toxicity liver stage against HepG2, at 10uM. The data set is classed as cell-based. Details: test concentration 10 uM, cell line HepG2-A16-CD81EGFP. Conditions: human, HepG2-A16-CD81EGFP cells; read-out: INHIBITION
Put shortly:
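Uninfected HepG2-A16-CD81EGFP cells, 3 × 10^3 per well, 1536-well, plated on prespotted compound at 10 μM final, parasite-free screening media added to match infected plates; puromycin 10 μM positive, DMSO 0.5% negative; run in parallel with 48 h PbLuc assay at 37 °C, 5% CO2; viability by CellTiter-Glo luminescence, normalized to controls.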
For the compound `Cc1ccc2c(c1)c(C)cc(=O)n2CCC(=O)O`, the cytotoxicity at 10 µM was -5.6%.
As for `Fc1ccc(-c2noc(CN3CCC(c4cc[nH]n4)CC3)n2)cc1`, the cytotoxicity at 10 µM turned out to be 18.4%.
On to `Cc1nn(-c2ccccn2)c(C)c1[C@@H]1C=C[C@@H](NC(=O)CCC(=O)O)C1`, for which the cytotoxicity at 10 µM was 4.59%.
With `COc1ccc(OC)c(C(O)CN2CCN(c3cccc(C)c3)CC2)c1` (stereo not given) the figure was 6.69%; with `O=C(CCCSc1ccc(NC(=O)C2CC2)nn1)NCC1CCCO1` (stereo not given), -4.45%; with `CCCS(=O)(=O)N1CCN(c2cc(-n3cccc3)nc(C)n2)CC1`, 6.62%.
As for `O=C(Cc1ccc(F)cc1)NCCNc1cc(N2CCCC2)cnn1`, the cytotoxicity at 10 µM is -3.29%.
In the case of `O=C(NCCc1ccccn1)[C@@]12CCO[C@@H]1CCN(c1ncccn1)C2`, the cytotoxicity at 10 µM was found to be 4.26%.
For `CS(=O)(=O)NCc1noc2c1CN(C(=O)c1ccsc1)CC2`, the cytotoxicity at 10 µM was 7.86%.
As for `Cc1noc([C@@H]2CCO[C@@H]3CCN(C(=O)Cc4ccsc4)C[C@@H]32)n1`, the cytotoxicity at 10 µM was found to be 10.4%.
For the compound `COCC1CN(Cc2ccoc2)Cc2cn(CC3CCCC3)nc21` (stereo not given), the cytotoxicity at 10 µM worked out at 4.32%.
Consider `Cn1cnc(S(=O)(=O)N2CCCn3cnc(CN4CCCC4)c3C2)c1`, for which the cytotoxicity at 10 µM turned out to be 1.27%.
As to `Cc1cc(C)cc(Nc2nc(C)cc(=O)n2CC(=O)NC(C)C)c1`, the cytotoxicity at 10 µM is -7.3%.
As for `Cn1c(=O)n(C)c2cc(C3SCC(=O)Nc4ccsc43)ccc21` (stereo not given), the figure is 4.49%.
For the compound `O=C([C@H]1C[C@H]2OCC[C@H]2N(C(=O)c2ccncc2)C1)N1CCCCO1`, the cytotoxicity at 10 µM is -6.77%.
In the case of `O=C1CNc2ncnc(Nc3cnn(Cc4ccccc4)c3)c2N1`, the cytotoxicity at 10 µM was 7.38%.
With `Cc1nn(C)c2c(N3CCCC3)nc(C3CC3)nc12` the figure was 0.12%; with `CNC(=O)CCc1cc(C)nc(C2CCN(c3cnccn3)CC2)c1`, 1.31%.
In the case of `O=C1NC2(CCc3ccccc31)CCN(Cc1cccnc1)C2` (stereo not given), the cytotoxicity at 10 µM was found to be 0.9%.
Consider `CCC(=O)NC(c1ccc(C)cc1)c1cccc(S(C)(=O)=O)c1` (stereo not given), for which the cytotoxicity at 10 µM was -7.62%.
Turning to `CCOc1ccc(NC(=O)NCCCN(C)S(C)(=O)=O)cc1C`, the cytotoxicity at 10 µM stood at 2.79%.
As for `Cc1cccc(C)c1NC(=O)CNC(C)Cc1ccsc1` (stereo not given), the figure is -6.12%.
As to `CC(C)(C)OC(=O)N1CCC(NC2CC2)CC1`, the cytotoxicity at 10 µM is -5.64%.
On to `Cc1oc(-c2ccco2)nc1CC(=O)NCC(C)(C)N(C)C`, for which the cytotoxicity at 10 µM is -13.9%.
With `CSC(C)(C)CNC(=O)NC1CCC1`, the cytotoxicity at 10 µM is -7.32%.
Take `O=C(NC1CCN(c2cccc(OC(F)(F)F)c2)C1=O)C1CCC1` (stereo not given): the cytotoxicity at 10 µM is -3.11%.
For `Clc1cnccc1N1CCCOCC1`, the cytotoxicity at 10 µM is -0.625%.
As for `CCCc1n[nH]c(C2CN(C(=O)CCn3nc(C)cc3C)CCO2)n1` (stereo not given), the figure is -11.9%; as for `Cc1noc(C)c1CNCc1c(C(C)C)nn(C)c1N1CCOCC1`, 4.8%.
Consider `Cn1cc(Br)cc(NC(=O)CC(C)(C)C)c1=O`, for which the cytotoxicity at 10 µM was determined as 5.82%.
With `Cc1nn(C)c(C)c1CCC(=O)Nc1nnc(C2CC2)s1` the figure was -10.1%; with `CCCS(=O)(=O)N(C)C(=O)CCc1ccsc1`, 0.321%.
With `Cc1ccc(N2CCC(NCc3cnc(C4CCC4)s3)CC2)nc1`, the cytotoxicity at 10 µM worked out at 6.75%.
For `CC(=O)c1cccc(S(=O)(=O)N2CCC(c3n[nH]c(C)n3)CC2)c1`, the cytotoxicity at 10 µM was -5.83%.
As for `COc1cncc(N2CCN(Cc3cccn3C)CC2)n1`, the cytotoxicity at 10 µM was found to be 6.09%.
With `CN(CC1CCCC1)C(=O)c1cn(C)nc1-c1cccnc1` the figure was -0.0402%; with `CN(Cc1ccc(OC(F)F)cc1)C(=O)CS(=O)(=O)c1ccc(Cl)cc1`, 5.19%.
`CCSc1cc(C(=O)NCc2ccccc2O)ccn1`: the cytotoxicity at 10 µM is -3.81%.
For `O=C(NCC1CC1)C1CN(C(=O)NC2CCCC2)Cc2cncn2C1` (stereo not given), the cytotoxicity at 10 µM was -106%.
Turning to `CS(=O)(=O)NCc1nnc2n1CCN(Cc1cccs1)C2`, the cytotoxicity at 10 µM was -1.57%.
Turning to `Cc1nccn1CCCN1CCC2(CCC(=O)N(CC3CC3)C2)CC1`, the cytotoxicity at 10 µM stood at 3.12%.
Regarding `CCc1nc(CC2CN(c3ncnc4sc(C)c(C)c34)CCO2)no1` (stereo not given), the cytotoxicity at 10 µM was determined as 11.9%.
Take `O=C(c1cccc(Cl)c1)N1CC[C@@H](N2CCC(O)CC2)[C@H](O)C1`: the cytotoxicity at 10 µM is -1.61%.
On to `O=C(CCN1CCCC(CO)(CC2CC2)C1)NC1CCCCC1` (stereo not given), for which the cytotoxicity at 10 µM came to 1.91%.
`Cc1cc(C(=O)NCc2cccnc2N2CCCC(O)C2)[nH]n1` (stereo not given): the cytotoxicity at 10 µM came out at 4.52%.
For the compound `CCOc1ncccc1-c1cc2c(cc1C(N)=O)OCO2`, the cytotoxicity at 10 µM was -0.421%.
In the case of `COC[C@@]12CC[C@@H](N3CCOCC3)C[C@H]1CCN(c1ncccc1F)C2`, the cytotoxicity at 10 µM is -3.47%.
For `CC(C)c1cc(NCC2(Cn3cccn3)CC2)nc(N)n1`, the cytotoxicity at 10 µM turned out to be 3.19%.
As for `COCC(Nc1nc(N(C)C)nc2c1CCNCC2)c1ccccn1` (stereo not given), the figure is 1.58%.
`COCc1cc(CN(C)C(=O)CCC(=O)Nc2cc(C)ccc2F)n[nH]1`: the cytotoxicity at 10 µM was -14.5%.
Take `CCCn1cnnc1CNC1CCSC1` (stereo not given): the cytotoxicity at 10 µM was -1.1%.
As for `CC(C)Cn1c(=O)n(CCn2cc(Cl)cn2)c2cc(C(=O)O)cnc21`, the cytotoxicity at 10 µM is 3.72%.
In the case of `CS(=O)(=O)N1CCC(Oc2ccc(C(=O)NCC3CCC3)cc2Cl)CC1`, the cytotoxicity at 10 µM amounted to 12%.
Turning to `CSc1ccc(C(C(=O)O)N2CCCC2)cc1` (stereo not given), the cytotoxicity at 10 µM was found to be 1.16%.
With `COCCCC1CCCCN1Cc1cnn(C)c1C1CC1` (stereo not given) the figure was -2.52%; with `Cc1nc2c(c(N(C)Cc3ccccc3-n3cccn3)n1)CCNCC2`, -11.2%.
With `CCCNc1ncc(-c2cc(C3CC3)nc(N)c2C#N)cn1` the figure was 8.26%; with `COC(=O)c1cc(OCC2CCC2)cc(C(=O)N[C@@H](C)CO)c1`, -2.18%.
With `Cc1cnc(CNC(=O)CCCn2cnc3ccccc3c2=O)cn1` the figure was -7.2%; with `CNc1nc(C(=O)N2CCN(c3cc(C)nc(C)c3)CC2)cs1`, 3.78%; with `Cc1nc2ccc(S(=O)(=O)Nc3c(C)nn(CC(=O)O)c3C)cc2s1`, -2.83%.
For `CNc1cc(C)nc(N2CCC3(CC2)[C@H](O)C[C@@H]3OC)n1`, the cytotoxicity at 10 µM is -6.72%.
Take `CN(C)Cc1cn(CC2CCCN(c3nccc4occc34)C2)nn1` (stereo not given): the cytotoxicity at 10 µM is -9.67%.
Regarding `CCC(C(=O)NCc1cccnc1)N(c1cccc(C)c1)S(C)(=O)=O` (stereo not given), the cytotoxicity at 10 µM worked out at 2.57%.
As for `COCC(=O)NCc1cccnc1-n1cnc2ccccc21`, the cytotoxicity at 10 µM was -2.8%.
`Cc1cc(N2CCN(Cc3ccc(C)o3)CC2)cc(C)n1`: the cytotoxicity at 10 µM was -6.61%.
With `CC(C)C(NC(=O)Nc1ccccn1)c1cccs1` (stereo not given) the figure was 2.27%.
Consider `COc1ccc(-c2nc(C(=O)NCC3CCOC3)cs2)cc1OC` (stereo not given), for which the cytotoxicity at 10 µM came to 2.39%.
As for `CCOc1ccnc(N2CCN(C(=O)c3ccncc3)CC2)n1`, the cytotoxicity at 10 µM was -4.6%.
In the case of `O=C(CCC1CCCO1)NCc1ccccc1Cn1cncn1` (stereo not given), the cytotoxicity at 10 µM was -4.05%.
As for `Cc1noc(C(C)N2CCN(Cc3ccco3)CC2)n1` (stereo not given), the figure is -3.37%; as for `CCn1cc(NC(=O)NCC(c2ccc(OC)cc2)N(C)C)cn1` (stereo not given), -2.4%.
For the compound `O=S(=O)(NCc1ccccc1Cn1cncn1)N1CCCCCC1`, the cytotoxicity at 10 µM turned out to be 0.512%.
With `Cc1cc(C)c(CNC(=O)N2CCCC2c2ccc(F)cc2)c(=O)[nH]1` (stereo not given) the figure was 1.38%; with `COC(=O)c1cccc(C(=O)NCc2ccc3c(c2)CCCN3C)c1`, -11.7%; with `CN(Cc1ccsc1)C(=O)c1cccc(S(=O)(=O)NC(C)(C)C)c1`, -8.03%.
For the compound `CN(C)C(CNC(=O)c1cc2c([nH]c1=O)CCCC2=O)c1ccsc1` (stereo not given), the cytotoxicity at 10 µM was -1.96%.
`Cc1ccccc1-n1ncc(C(=O)N2CCCC2c2cnn(C)c2)c1C` (stereo not given): the cytotoxicity at 10 µM is -4.84%.
`NC(=O)CN1CCC(NC(=O)Nc2nccs2)CC1`: the cytotoxicity at 10 µM is -5.9%.
In the case of `CC(C(=O)N1CCN(c2ccccc2Cl)CC1)n1cncn1` (stereo not given), the cytotoxicity at 10 µM came out at 5.17%.
As for `Cc1n[nH]c(C2CN(C(=O)Cn3ccccc3=O)CCO2)n1` (stereo not given), the figure is 5.75%; as for `c1ccc(-c2cnc(CNCC3CCCN3c3cccnn3)o2)cc1` (stereo not given), 1.56%.
For `CCc1nnc2n1CCN(Cc1csc(-c3ccc(C)o3)n1)C2`, the cytotoxicity at 10 µM is -1.5%.
As for `Cn1cc(N2C[C@@H]3CN(Cc4ccccn4)C[C@@H]3C2=O)cn1`, the cytotoxicity at 10 µM is -95.6%.
As to `CN(C)CCOC[C@H]1CC[C@H]2[C@H](CCN2C(=O)c2ccoc2)O1`, the cytotoxicity at 10 µM was -81.5%.
On to `Cn1cc(CN2CCC3(CC2)CCN(C(=O)c2cscn2)CC3)cn1`, for which the cytotoxicity at 10 µM is -0.937%.
As for `CCc1ccc(CN2CCC3(CC2)CN(c2cnn(C)c2)C(=O)CO3)o1`, the figure is 0.777%; as for `O=C(c1ccoc1)N1CCOCC2(CCN(C3CCOCC3)C2)C1` (stereo not given), -6.11%; as for `O=C(C1=CCCC1)N1CCC[C@]2(C[C@@H](OCc3ccccn3)CO2)C1`, 9.79%.
On to `Cn1cccc1C(=O)N[C@H]1CN(Cc2ccoc2)[C@@H]2CCCO[C@H]12`, for which the cytotoxicity at 10 µM is -88.7%.
`O=S(=O)(C1CC1)N1CCO[C@@H]2CC(COCc3cccnc3)C[C@H]21` (stereo not given in full): the cytotoxicity at 10 µM was 7.01%.
Regarding `COc1ccc(CN2C[C@@H](OCc3ccccn3)[C@H]3COC[C@H]32)cc1`, the cytotoxicity at 10 µM was found to be 3.63%.
With `Cc1ccc(CN2CCc3ncnc(C4CC4)c3CC2)s1` the figure was 4.63%; with `Cc1noc(C)c1CN1CC[C@@H]2O[C@H](COCC3CC3)CC[C@@H]21`, 5.65%; with `O=C(CC1[C@H]2CN(C(=O)c3cccnc3)C[C@@H]12)Nc1cccnc1` (stereo not given in full), 7.37%.
